Results reported in ChEMBL document CHEMBL1255196, “Radiosensitization of cancer cells by hydroxychalcones” (2010).
The source made the active and inactive calls. The rule behind the calls is not given here.

Legend:
[1] = tested on: HT-29; test: Induction in heat-induced cell killing in human HT-29 cells; assay type: functional, cell-based
How it was run: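 HT-29 cells were treated with drug or DMSO and heated at 41°C for 2 hr. Medium was then replaced and cells grown 10-14 days. Colonies were stained and counted. Four flasks per condition.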

[2] = tested on: HT-29; test: Cytotoxicity against human HT-29 cells assessed as plating efficiency at 10 uM; assay type: functional
How it was run: (§1)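 Colony formation assay of HT-29 cells exposed to drug or DMSO for 2 hr. Plating efficiency defined non-toxic concentrations, meaning plating efficiency above 80%. After 10 to 14 days colonies were fixed in 3:1 methanol/acetic acid for 15 min, stained with 0.5% crystal violet in methanol for 15 min, and counted to give percent survival.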

[3] = tested on: Nucleic Acid; test: Induction of Hsf1 DNA binding affinity in human HT-29 cells at 8 uM after 2 hrs; assay type: cell-based
How it was run: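 HT-29 cells were incubated with drug for 2 hr at 37°C (30 min is also stated for the treatment) and nuclear protein was extracted. Gel shift assay used a 32P-labelled rat Hsp70 heat shock element oligomer. Hsf1 identity was confirmed by antibody supershift.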

[4] = tested on: HT-29; test: Phototoxicity against human HT-29 cells at 10 uM irradiated with 4 Gy/min; assay type: functional, cell-based
[5] = tested on: HT-29; test: Phototoxicity against human HT-29 cells irradiated with 2 Gy/min; assay type: functional, cell-based
[6] = tested on: HT-29; test: Phototoxicity against human HT-29 cells assessed as polyploidy formation at 10 uM irradiated with 4 Gy/min; assay type: functional, cell-based
How it was run: (§2)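 They were fixed by adding cold 70% ethanol, washed in PBS, and stained with propidium iodide plus RNase for 30-45 min at 37°C. Flow cytometry scored polyploidy and sub-G0 cells 48 hr after irradiation.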

[7] = tested on: HT-29; test: Cell cycle arrest in photoirradiated human HT-29 cells assessed as accumulation at subG0 phase after 48 hrs; assay type: functional, cell-based; how it was run: as §2
[8] = tested on: HT-29; test: Cytotoxicity against human HT-29 cells assessed as plating efficiency at 25 uM; assay type: functional; how it was run: as §1

Row | Compound | Activity [1] | Activity [2] | Activity [3] | Activity [4] | Activity [5] | Activity [6] | Activity [7] | Activity [8]
1 | O=C(/C=C/c1ccccc1O)c1ccccc1O | Active | >80% | Active | Active |  |  |  | 
2 | O=C(/C=C/c1ccccc1)c1cc(O)ccc1O |  |  | Active | Active | Dose-dependent effect | Active | Active | >80%
